Beta apoptosis: blocks beta cell apoptosis; INS-1E cytokine-induced death, ATP luminescence, 48 h; percent of positive-control rescue, neutral wells zero; protection from apoptosis, % (no concentration beside the values); hit rate 0.8% among 300,000; AID 435005;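 active = Every replicate reaches about 75%, or at least half do and their mean reaches it too, limit read from the data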;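 also: 0% = cytokine-treated negative control wells and 100% = positive control rescue; higher means more ATP so stronger rescue from cytokine killing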
CHOP UPR activ: apoptotic UPR (CHOP) activation; CHO-CHOP luciferase reporter, luminescence; percent of tunicamycin response over DMSO baseline; activation, % at 10 µM; hit rate 0.34% among 330,000; AID 449763;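 active = at 10 µM dose, activation of 40% or more, normalized to positive control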;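 also: 100% = tunicamycin at 10 µg/mL and 0% = DMSO alone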
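System: CHO-CHOP luciferase reporter cell line; amount: 500 cells/well; buffer or medium: F12 medium containing 10% fetal bovine serum; incubation: 6 h compound exposure at 37 °C after overnight seeding; measured by: luciferase luminescence after 10 min with Steady-Glo reagent; evaluation: % reporter activation, DMSO baseline versus tunicamycin full activation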
CSC inhib: blocks cancer stem cells. cancer stem cell-like cells viability, luminescence. inhibition, % at 7.5 µM. hit rate 1.1% among 300,000; in the data active = inhibition above about 75%; tested in HMLE shEcad cells
SKKanGAS inh: SKKanGAS growth inhibition; S. pyogenes SKKanGAS, kanamycin growth, BacTiter-Glo, 6 h; inhibition, % at 7.5 µM; hit rate 1.3% among 300,000;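 active = mean replicate score, as percent of positive control median, at least 50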;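 also: strain carries kanamycin resistance gene driven by streptokinase promoter and grows in 40 µg/ml kanamycin; loss of luminescence reflects streptokinase promoter inhibition or plain growth inhibition; 0% = median of DMSO wells and 100% = positive control at its reference dose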
Mdm2-MdmX inh: human Mdm2/MdmX binding inhibition. hit rate 3% among 330,000. O15151+Q00987. inhibition, % at 8 µM. AID 485346. SaOS-2 split-luciferase Mdm2/MdmX complementation, luminescence;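 active = inhibition of at least 50% at 8 µM in the primary screen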
Target sequence (O15151 whole entry, looked up): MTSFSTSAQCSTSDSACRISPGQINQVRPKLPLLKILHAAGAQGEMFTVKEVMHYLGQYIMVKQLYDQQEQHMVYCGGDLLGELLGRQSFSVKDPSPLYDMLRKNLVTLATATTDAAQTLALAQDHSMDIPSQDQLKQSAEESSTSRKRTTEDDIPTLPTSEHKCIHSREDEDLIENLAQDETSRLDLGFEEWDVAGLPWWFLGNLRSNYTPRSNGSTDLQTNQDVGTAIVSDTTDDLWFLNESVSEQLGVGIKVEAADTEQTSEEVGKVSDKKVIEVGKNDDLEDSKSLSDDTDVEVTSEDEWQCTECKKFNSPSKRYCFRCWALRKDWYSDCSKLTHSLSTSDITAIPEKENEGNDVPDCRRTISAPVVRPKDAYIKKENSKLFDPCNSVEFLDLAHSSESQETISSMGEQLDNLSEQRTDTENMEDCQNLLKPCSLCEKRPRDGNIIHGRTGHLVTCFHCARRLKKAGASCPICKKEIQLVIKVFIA
Target sequence (Q00987 whole entry, looked up): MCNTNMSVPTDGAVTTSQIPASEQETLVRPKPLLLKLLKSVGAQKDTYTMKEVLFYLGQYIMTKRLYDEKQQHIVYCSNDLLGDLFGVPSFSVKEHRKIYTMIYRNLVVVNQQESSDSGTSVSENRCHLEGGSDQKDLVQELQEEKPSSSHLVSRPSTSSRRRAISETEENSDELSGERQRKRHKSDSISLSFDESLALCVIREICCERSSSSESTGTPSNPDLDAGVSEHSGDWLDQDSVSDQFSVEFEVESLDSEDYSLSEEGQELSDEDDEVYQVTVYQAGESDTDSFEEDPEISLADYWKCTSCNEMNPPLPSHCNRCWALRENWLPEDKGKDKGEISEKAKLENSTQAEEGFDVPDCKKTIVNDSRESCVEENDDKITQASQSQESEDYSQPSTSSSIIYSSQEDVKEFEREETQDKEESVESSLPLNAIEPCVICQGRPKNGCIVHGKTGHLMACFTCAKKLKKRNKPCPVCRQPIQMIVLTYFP
XBP1 UPR activ: adaptive UPR (XBP1) activation; activation, % at 20 µM; CHO-XBP1 luciferase reporter, IRE1-XBP1 UPR activation, luminescence; percent of tunicamycin response, DMSO as zero; hit rate 0.33% among 330,000;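 active = versus positive control, 20 µM dose yields 30% or more activation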;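 also: 100% = tunicamycin at 10 µg/mL and 0% = DMSO only wells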
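Material: CHO-XBP1 cells stably carrying IRE1-XBP1-driven luciferase reporter | Medium: F12 with 10% serum | Compound dosing: 20 µM single concentration, DMSO 1% | Incubation: Overnight seeding at 37 °C, 6 h compound treatment at 37 °C | Detection: Steady-Glo luminescence read | Read-out basis: % activation of reporter signal versus tunicamycin and DMSO controls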
Starred values were filed as active, the others as inactive; / = no result shown. Most compounds without a hit are left out; they make up all but 4.8% or so of the library.

SMILES	Beta apoptosis	CHOP UPR activ	CSC inhib	SKKanGAS inh	Mdm2-MdmX inh	XBP1 UPR activ
CCOc1ccc(S(=O)(=O)Nc2cc(SCC(=O)O)c(O)c3ccccc23)cc1	/	/	/	14	/	/
O=C(NNc1ccccc1)C(=O)NNS(=O)(=O)c1ccc([N+](=O)[O-])cc1	-1	-1	92*	4	-2	-1
Cc1oc(-c2ccc(Cl)cc2)nc1CN1CCC(C(=O)NCCCN2CCOCC2)CC1	-10	1	7	4	22	0
CC(C)CN(C(=O)COC(=O)C12CC3CC(CC(Cl)(C3)C1)C2)c1c(N)n(Cc2ccccc2)c(=O)[nH]c1=O	81*	6	-16	36	29	-3
Cc1cc(=O)c(C(=O)O)cn1Nc1ccc(F)cc1	-11	2	11	27	3	2
Cc1ccc(-n2c(SCC(=O)Nc3nccs3)nc3c(c2=O)SCC3)cc1	0	2	-7	5	4	9
CCCCn1c(C2CCCCC2)nc2cc3[nH]c(=O)c(C(C)C)nc3cc21	/	0	81*	13	16	6
COC(=O)C1Cc2c([nH]c3ccccc23)CN1C(C)=O (stereo not given)	-1	1	9	-1	-28	2
CCN1C/C(=C/c2ccc(N3CCOCC3)cc2)C(=O)/C(=C/c2ccc(N3CCOCC3)cc2)C1	6	/	103*	1	/	/
CCOc1ccc(-n2c(-c3ccccc3)c[n+]3c2CCCCC3)cc1	99*	-2	23	5	27	1
Cc1nn(C(=O)c2cccnc2)c(C)c1Sc1ccc(Br)cc1	-16	-1	-1	63*	14	-3
C=CCn1c(SCC(=O)c2[nH]c(C)c(C(=O)OCC)c2C)nc2scc(-c3ccc(OC)c(OC)c3)c2c1=O	95*	/	93*	20	/	/
Cc1cccc(Oc2cc(NC(=O)c3ccccc3)cc([N+](=O)[O-])c2)c1	100*	2	55	35	16	-3
Cc1cccc(C)c1NC(=O)c1cccc(N2C(=O)C3CCC(C)CC3C2=O)c1 (stereo not given)	-1	1	-2	-7	9	-3
CCOc1ccc(Nc2nc(Cc3nnc(SCC(=O)c4ccc(C)c(C)c4)o3)cs2)cc1	97*	6	20	14	15	-3
COC(=O)CSc1nc(N)c2c3c(sc2n1)CCCC3	3	-1	-8	-4	11	1
C=CCn1c(SCC(=O)Nc2cc3oc4ccccc4c3cc2OC)nnc1-c1cnccn1	3	2	-11	23	22	4
Cc1cc(C)cc(OCC(=O)Nc2ccc(-n3cnnn3)cc2)c1	-3	-1	/	/	3	-1
COc1ccc(CCNC(=O)CSc2ccc3ccccc3c2)cc1OC	-9	1	12	0	-3	3
C=CCc1cccc(CNc2nc3ccccc3n2CCC)c1O	6	-3	102*	1	14	-2
CCC(=O)Nc1c(C#N)c2nc3ccccc3nc2n1C1CCCCC1	-7	-2	-11	3	-5	3
Cc1cccc(Nc2nc(-c3ccc(F)c(C)c3)cs2)n1	4	7	43	72*	-246	4
Cn1c(SCC(=O)NCCc2ccccc2)nc2c([nH]c3ccccc32)c1=O	-3	-1	-2	-5	17	-2
COc1ccc(Br)cc1CNC(=O)CN1C(=O)C(c2ccccc2)Oc2cccnc21 (stereo not given)	/	2	11	9	-1	-3
CCC(=O)Nc1cccc(-c2cnc3ccccc3n2)c1	-1	4	-16	2	-18	7
COc1ccc(Cc2nc3c4c(ncn3n2)Oc2c(ccc3ccccc23)C4c2ccc(OC)c(OC)c2)cc1 (stereo not given)	-2	0	-1	13	13	-3
Nc1ccc2c(c1)Oc1ccccc1C=C2	-13	1	110*	3	20	3
COc1ccc(C(=O)Nc2ccc(Oc3ncnc4sc(-c5ccccc5)cc34)cc2)cc1OC	4	0	31	28	5	7
CCN(c1ccc(OC)cc1)S(=O)(=O)c1nnc(NC(=O)c2ccccc2Cl)s1	5	3	21	50*	-24	0
